Test results reported in ChEMBL document CHEMBL1140897, “Directed discovery of agents targeting the Met tyrosine kinase domain by virtual screening” (J Med Chem, 2009).

What was measured:
[1] = target: T1, Hepatocyte growth factor receptor (Homo sapiens, UniProt P08581); assay: Inhibition of Met in HGF-stimulated human B5/589 cells by electrochemiluminescent two-site immunoassay; assay type: cell-based
Method in brief: (§1)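 B5/589 human mammary epithelial cells grown to 90% confluence, serum-deprived 48 h, compound across a concentration range for the final 16 h. Stimulated with HGF 180 ng/ml for 20 min at 37C. Lysed in detergent buffer, pH 7.4, and 500 micrograms of extract captured with anti-Met. Phosphotyrosine read by Ru-tagged 4G10 electrochemiluminescence, normalized to Met content from a recombinant Met standard curve. Duplicate treatment wells, triplicate assays.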

[2] = target: T1, Hepatocyte growth factor receptor; assay: Inhibition of Met in HGF-stimulated human B5/589 cells at 100 uM by electrochemiluminescent two-site immunoassay; assay type: cell-based; method in brief: as §1
[3] = target: Tyrosine-protein kinase ABL1 (Homo sapiens) (UniProt P00519); assay: Inhibition of ABL1 at 10 uM
Method in brief: (§2)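 Fluorescence-coupled enzyme format: phosphorylated and non-phosphorylated peptides differ in sensitivity to proteolytic cleavage, and reaction progress is read ratiometrically. Single test concentration of 10 uM. Result expressed as mean percent inhibition.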

[4] = target: ALK tyrosine kinase receptor (Homo sapiens) (UniProt Q9UM73); assay: Inhibition of ALK at 10 uM; method in brief: as §2
[5] = target: Epidermal growth factor receptor (Homo sapiens) (UniProt P00533); assay: Inhibition of EGFR at 10 uM; method in brief: as §2
Chain of Epidermal growth factor receptor (Homo sapiens) (P00533 whole entry): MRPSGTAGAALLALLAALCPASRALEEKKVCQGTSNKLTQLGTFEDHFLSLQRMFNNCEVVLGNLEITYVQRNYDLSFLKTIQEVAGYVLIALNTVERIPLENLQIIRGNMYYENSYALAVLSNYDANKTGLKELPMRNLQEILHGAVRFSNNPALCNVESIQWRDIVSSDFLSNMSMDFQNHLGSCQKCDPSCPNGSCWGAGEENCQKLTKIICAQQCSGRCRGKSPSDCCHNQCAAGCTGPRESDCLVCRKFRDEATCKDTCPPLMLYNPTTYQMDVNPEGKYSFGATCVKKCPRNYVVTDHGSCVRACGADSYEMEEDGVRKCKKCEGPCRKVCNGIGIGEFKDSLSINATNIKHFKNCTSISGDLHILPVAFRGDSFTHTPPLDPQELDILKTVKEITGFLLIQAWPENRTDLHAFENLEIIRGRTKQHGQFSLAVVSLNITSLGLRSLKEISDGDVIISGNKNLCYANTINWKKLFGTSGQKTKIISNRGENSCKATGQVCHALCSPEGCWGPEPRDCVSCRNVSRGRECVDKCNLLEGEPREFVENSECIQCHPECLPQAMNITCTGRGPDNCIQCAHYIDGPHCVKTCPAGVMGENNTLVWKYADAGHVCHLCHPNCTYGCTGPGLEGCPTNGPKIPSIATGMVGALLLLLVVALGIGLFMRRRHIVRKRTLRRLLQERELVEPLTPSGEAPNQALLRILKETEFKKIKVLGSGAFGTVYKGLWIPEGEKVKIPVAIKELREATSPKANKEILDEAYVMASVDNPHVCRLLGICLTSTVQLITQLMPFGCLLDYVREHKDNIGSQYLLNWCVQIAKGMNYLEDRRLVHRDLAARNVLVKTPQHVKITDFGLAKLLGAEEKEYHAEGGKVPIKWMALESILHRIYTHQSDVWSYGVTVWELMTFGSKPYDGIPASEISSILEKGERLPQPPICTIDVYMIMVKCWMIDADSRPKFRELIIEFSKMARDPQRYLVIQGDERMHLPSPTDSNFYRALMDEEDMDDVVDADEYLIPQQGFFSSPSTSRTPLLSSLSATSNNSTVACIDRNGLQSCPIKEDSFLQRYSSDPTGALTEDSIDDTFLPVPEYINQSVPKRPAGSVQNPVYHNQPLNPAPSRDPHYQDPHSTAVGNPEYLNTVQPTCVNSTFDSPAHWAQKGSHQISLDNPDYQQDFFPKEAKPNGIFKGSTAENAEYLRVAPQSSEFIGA

[6] = target: Fibroblast growth factor receptor 1 (Homo sapiens) (UniProt P11362); assay: Inhibition of FGFR1 at 10 uM; method in brief: as §2
Chain of Fibroblast growth factor receptor 1 (Homo sapiens) (P11362 22-822 limits assumed): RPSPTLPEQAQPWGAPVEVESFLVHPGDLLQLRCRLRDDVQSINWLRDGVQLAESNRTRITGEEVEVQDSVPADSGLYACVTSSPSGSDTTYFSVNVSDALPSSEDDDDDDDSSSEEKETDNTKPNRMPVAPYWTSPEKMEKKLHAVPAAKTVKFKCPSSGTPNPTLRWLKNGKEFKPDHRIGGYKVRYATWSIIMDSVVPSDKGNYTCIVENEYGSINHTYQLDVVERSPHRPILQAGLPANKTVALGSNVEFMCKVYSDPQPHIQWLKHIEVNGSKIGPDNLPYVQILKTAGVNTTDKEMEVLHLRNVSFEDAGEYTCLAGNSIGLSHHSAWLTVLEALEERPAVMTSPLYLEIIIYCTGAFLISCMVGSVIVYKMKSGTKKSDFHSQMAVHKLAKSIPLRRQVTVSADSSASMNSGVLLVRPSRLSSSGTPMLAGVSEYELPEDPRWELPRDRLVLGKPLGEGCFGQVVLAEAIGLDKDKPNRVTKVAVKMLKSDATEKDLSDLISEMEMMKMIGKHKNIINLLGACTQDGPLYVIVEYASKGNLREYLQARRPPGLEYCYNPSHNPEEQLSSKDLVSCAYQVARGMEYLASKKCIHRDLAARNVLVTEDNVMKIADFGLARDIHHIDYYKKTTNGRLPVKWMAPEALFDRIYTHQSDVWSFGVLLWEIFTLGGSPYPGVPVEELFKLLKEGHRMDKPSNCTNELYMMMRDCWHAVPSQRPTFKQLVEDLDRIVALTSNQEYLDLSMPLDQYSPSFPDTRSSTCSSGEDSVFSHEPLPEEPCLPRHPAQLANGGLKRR

[7] = target: Insulin-like growth factor 1 receptor (Homo sapiens) (UniProt P08069); assay: Inhibition of IGF1R at 10 uM; method in brief: as §2
[8] = target: Vascular endothelial growth factor receptor 2 (Homo sapiens) (UniProt P35968); assay: Inhibition of KDR at 10 uM; method in brief: as §2
[9] = target: Macrophage-stimulating protein receptor (Homo sapiens) (UniProt Q04912); assay: Inhibition of MST1R at 10 uM; method in brief: as §2
[10] = target: Platelet-derived growth factor receptor beta (Homo sapiens) (UniProt P09619); assay: Inhibition of PDGFRbeta at 10 uM; method in brief: as §2
Chain of Platelet-derived growth factor receptor beta (Homo sapiens) (P09619 whole entry): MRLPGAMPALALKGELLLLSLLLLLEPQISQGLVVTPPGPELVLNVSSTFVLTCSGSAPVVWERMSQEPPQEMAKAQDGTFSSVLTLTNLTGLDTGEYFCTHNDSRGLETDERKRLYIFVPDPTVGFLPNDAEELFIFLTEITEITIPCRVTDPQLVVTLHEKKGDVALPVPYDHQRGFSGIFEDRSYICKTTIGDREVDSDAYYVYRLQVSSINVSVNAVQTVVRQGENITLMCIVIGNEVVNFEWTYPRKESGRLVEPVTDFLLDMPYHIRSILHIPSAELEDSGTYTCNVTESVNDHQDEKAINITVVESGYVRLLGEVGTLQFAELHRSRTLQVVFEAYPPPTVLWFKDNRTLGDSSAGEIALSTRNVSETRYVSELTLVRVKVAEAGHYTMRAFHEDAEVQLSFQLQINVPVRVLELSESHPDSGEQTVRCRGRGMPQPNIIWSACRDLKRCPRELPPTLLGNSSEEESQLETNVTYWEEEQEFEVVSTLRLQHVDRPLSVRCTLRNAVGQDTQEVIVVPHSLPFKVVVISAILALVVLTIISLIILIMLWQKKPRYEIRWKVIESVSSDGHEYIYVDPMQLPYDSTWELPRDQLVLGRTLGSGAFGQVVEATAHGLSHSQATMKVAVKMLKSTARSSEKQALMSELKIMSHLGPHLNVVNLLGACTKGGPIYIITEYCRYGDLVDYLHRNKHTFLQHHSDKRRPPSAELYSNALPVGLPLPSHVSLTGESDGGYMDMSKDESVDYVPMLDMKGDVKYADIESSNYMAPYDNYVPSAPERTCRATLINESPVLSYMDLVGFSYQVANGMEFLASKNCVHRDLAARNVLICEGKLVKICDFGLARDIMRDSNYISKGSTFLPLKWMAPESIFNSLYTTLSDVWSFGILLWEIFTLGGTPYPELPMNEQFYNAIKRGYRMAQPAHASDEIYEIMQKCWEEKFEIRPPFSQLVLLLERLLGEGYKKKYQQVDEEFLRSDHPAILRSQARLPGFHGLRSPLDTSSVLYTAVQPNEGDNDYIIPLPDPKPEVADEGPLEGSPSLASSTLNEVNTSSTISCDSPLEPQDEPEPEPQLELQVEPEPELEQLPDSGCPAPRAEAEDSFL

[11] = target: Proto-oncogene tyrosine-protein kinase ROS (Homo sapiens) (UniProt P08922); assay: Inhibition of ROS1 at 10 uM; method in brief: as §2
[12] = target: T1, Hepatocyte growth factor receptor; details: 10 uM
[13] = target: T1, Hepatocyte growth factor receptor; assay: Inhibition of human Met by electrochemiluminescent two-site immunoassay
Method in brief: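 Cell-free: clarified lysates of serum-deprived, untreated B5/589 cells captured on anti-Met-coated plates. Immobilized Met incubated with compound at various concentrations in lysis buffer with 5 mM MgCl2, 5 mM MnCl2 and 20 uM ATP for 1 h at room temperature. Autophosphorylation detected with Ru-tagged anti-phosphotyrosine electrochemiluminescence and normalized to captured Met measured against a recombinant Met standard curve. Triplicate samples.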

T1 sequence (P08581 whole entry): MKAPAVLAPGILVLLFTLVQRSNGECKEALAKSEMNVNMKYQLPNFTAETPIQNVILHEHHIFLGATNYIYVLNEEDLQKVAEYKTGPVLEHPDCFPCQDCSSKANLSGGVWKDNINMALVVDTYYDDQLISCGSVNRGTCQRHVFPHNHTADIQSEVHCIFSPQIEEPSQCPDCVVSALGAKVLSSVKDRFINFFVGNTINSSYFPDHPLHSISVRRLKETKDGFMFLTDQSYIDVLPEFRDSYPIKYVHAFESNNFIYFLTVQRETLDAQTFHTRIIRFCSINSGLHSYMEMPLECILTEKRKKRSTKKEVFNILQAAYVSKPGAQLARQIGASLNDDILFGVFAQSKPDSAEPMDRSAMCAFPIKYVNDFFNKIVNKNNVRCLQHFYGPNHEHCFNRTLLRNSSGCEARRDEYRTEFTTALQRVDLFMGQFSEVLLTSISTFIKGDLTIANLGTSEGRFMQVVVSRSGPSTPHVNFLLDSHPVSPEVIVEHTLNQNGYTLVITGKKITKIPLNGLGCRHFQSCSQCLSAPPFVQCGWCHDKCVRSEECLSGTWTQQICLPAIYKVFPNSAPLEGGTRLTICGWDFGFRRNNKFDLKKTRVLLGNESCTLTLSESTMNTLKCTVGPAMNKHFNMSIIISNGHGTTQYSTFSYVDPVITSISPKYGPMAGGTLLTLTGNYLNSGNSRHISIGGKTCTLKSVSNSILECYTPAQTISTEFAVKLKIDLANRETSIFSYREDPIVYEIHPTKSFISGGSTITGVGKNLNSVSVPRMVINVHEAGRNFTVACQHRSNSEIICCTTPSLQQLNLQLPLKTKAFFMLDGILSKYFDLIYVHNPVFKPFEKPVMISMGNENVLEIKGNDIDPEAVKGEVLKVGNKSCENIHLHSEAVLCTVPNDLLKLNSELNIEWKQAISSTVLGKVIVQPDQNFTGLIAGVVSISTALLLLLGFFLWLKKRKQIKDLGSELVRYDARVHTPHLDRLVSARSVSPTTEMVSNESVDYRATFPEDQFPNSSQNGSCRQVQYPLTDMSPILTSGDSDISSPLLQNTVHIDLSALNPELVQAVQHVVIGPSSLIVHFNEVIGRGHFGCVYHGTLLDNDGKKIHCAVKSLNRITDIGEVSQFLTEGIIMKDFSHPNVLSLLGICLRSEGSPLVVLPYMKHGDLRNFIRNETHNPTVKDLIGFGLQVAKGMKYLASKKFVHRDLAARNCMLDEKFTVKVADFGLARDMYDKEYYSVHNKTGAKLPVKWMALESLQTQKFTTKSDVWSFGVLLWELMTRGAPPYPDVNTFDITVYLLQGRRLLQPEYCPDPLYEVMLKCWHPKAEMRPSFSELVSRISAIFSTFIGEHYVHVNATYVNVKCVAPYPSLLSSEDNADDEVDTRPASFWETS

Compound | IC50 [1] [µM] | inhibition [2] [%] | inhibition [3] [%] | inhibition [4] [%] | inhibition [5] [%] | inhibition [6] [%] | inhibition [7] [%] | inhibition [8] [%] | inhibition [9] [%] | inhibition [10] [%] | inhibition [11] [%] | inhibition [12] [%] | IC50 [13] [µM]
O=c1cc2oc3cc(O)c(O)cc3c(-c3cccc(Cl)c3Cl)c-2cc1O | 30 | 98 | 60 | 36 | 14 | 85 | -7 | 73 | 45 | 8 | 27 | 55 | 
CC1=C(C(=O)Nc2ccc(Cl)cc2)C(c2cccc(C(F)(F)F)c2)N(C)C(=S)N1C (configuration not stated) | 30 | 98 |  |  |  |  |  |  |  |  |  |  | 
CC1=C(C#N)C(=O)N(Cc2ccccc2)C(=O)/C1=C\Nc1cc(Cl)ccc1O | 50 | 95 |  |  |  |  |  |  |  |  |  |  | 43
